What is called Ki is the dissociation constant of the complex between target and ligand, obtained from inhibition or displacement.

From BindingDB's records for doi:10.1016/j.bmcl.2004.04.085 (Merck Sharp & Dohme Research Laboratories, 2004) come the findings set out here.

Assay [1] addresses T1, Gamma-aminobutyric acid receptor subunit alpha-1/beta-3/gamma-2 (Homo sapiens, UniProt P14867+P18507+P28472).
T1 sequence (P14867 whole entry): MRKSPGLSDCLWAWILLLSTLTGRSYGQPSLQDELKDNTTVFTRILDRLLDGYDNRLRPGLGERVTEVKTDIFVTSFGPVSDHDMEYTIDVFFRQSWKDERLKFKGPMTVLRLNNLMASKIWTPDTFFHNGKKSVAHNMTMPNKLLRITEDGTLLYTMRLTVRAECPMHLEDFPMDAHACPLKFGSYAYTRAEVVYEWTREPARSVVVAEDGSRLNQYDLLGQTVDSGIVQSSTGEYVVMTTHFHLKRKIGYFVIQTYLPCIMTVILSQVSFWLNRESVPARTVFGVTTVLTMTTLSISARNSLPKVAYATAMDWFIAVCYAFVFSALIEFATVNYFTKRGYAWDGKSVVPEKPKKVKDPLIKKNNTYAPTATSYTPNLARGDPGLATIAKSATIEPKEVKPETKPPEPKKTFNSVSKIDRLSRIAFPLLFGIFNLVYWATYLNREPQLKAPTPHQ
T1 sequence (P18507 whole entry): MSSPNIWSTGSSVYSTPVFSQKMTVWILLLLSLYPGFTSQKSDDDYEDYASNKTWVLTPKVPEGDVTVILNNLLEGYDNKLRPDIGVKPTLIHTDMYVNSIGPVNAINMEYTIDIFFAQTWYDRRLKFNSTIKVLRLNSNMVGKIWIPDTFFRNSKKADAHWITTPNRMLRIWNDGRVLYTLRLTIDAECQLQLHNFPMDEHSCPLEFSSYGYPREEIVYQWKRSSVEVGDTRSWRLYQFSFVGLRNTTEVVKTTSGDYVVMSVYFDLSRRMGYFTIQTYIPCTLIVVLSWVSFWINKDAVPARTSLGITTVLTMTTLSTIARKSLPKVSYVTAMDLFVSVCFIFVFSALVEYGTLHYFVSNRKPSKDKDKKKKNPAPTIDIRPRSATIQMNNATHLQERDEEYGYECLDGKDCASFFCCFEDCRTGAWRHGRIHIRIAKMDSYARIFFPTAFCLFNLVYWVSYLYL
T1 sequence (P28472 whole entry): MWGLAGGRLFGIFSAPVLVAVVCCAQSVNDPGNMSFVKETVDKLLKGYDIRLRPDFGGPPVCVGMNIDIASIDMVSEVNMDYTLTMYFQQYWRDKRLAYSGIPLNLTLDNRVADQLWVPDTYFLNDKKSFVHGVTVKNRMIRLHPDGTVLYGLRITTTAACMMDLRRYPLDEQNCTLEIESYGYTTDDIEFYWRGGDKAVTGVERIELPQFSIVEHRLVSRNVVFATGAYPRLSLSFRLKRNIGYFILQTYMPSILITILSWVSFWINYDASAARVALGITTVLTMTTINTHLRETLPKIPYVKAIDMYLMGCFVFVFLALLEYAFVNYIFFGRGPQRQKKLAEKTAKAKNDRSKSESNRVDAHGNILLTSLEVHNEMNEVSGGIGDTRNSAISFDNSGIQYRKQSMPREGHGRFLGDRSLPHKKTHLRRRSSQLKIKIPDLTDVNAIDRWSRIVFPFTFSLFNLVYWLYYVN
Kind of assay: In vitro binding affinity against gamma-aminobutyric acid A receptor, alpha 1 expressed in L(tk) cells by displacement of [3H]Ro-151788. The procedure, abridged: (§1)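 Binding to cloned human α1β3γ2, α2β3γ2 or α3β3γ2 receptors stably expressed in L(tk-) cells, measured as displacement of [3H]Ro15-1788; means ± SEM, n = 3-7.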
A general note: Loss of bound radioactivity is the signal in a displacement assay; it reports binding, not function.

The target in assay [2] is T2, Gamma-aminobutyric acid receptor subunit alpha-3/beta-3/gamma-2 (Homo sapiens, UniProt P34903+P18507+P28472).
T2 sequence (P34903 whole entry): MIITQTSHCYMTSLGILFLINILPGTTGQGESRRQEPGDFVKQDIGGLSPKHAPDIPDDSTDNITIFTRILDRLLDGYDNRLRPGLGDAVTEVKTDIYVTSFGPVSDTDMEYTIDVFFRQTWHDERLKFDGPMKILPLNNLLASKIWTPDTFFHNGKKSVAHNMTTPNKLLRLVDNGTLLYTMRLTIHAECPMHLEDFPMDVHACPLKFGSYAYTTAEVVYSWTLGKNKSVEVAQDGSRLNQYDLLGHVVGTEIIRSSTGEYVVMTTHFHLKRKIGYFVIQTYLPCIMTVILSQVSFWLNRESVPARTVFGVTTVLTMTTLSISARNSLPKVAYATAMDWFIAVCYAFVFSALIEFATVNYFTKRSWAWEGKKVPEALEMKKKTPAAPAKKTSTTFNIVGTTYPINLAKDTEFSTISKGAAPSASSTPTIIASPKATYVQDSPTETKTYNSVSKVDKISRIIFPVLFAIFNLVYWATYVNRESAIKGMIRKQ
T2 sequence (P18507 whole entry): T1 sequence (P18507 whole entry)
T2 sequence (P28472 whole entry): T1 sequence (P28472 whole entry)
Kind of assay: In vitro binding affinity against Gamma-aminobutyric acid A receptor, alpha 3 expressed in L(tk) cells by displacement of [3H]Ro-151788. The procedure, abridged:
as §1

The target of assay [3] is T2, Gamma-aminobutyric acid receptor subunit alpha-3/beta-3/gamma-2. The experiment in a line: In vitro displacement of [3H]Ro-151788 from human GABA-A receptor alpha-3-beta-3-gamma-2 subunits expressed in L(tk-) cells. The procedure, abridged: as §1

In turn, `O=c1c2cnc3c(c2[nH]n1-c1ccc(OC(F)(F)F)cc1)CCCC3` [2-(4-Trifluoromethoxy-phenyl)-2,5,6,7,8,9-hexahydro-pyrazolo[4,3-c]quinolin-3-one] had a Ki in assay [1] of 7.3 nM.

As to `O=c1c2cnc3c(c2[nH]n1-c1ccc(OC(F)F)cc1)CCCC3` [2-(4-Difluoromethoxy-phenyl)-2,5,6,7,8,9-hexahydro-pyrazolo[4,3-c]quinolin-3-one], the Ki in assay [2] worked out at 2.3 nM; in assay [1], 1 nM. As to `O=c1c2c([nH]n1-c1ccc(Cl)cc1)C1CN(CC3CC3)CCC1N=C2` (stereo not drawn) [2-(4-Chloro-phenyl)-8-cyclopropylmethyl-2,5,5a,6,7,8,9,9a-octahydro-pyrazolo[4,3-c][1,6]naphthyridin-3-one], the affinity in assay [2], expressed as Ki, was 7.5 nM. In turn, `O=c1c2c([nH]n1-c1ccc(Cl)cc1)C1CCCCCC1N=C2` (stereo not drawn) [2-(4-Chloro-phenyl)-2,5a,6,7,8,9,10,10a-octahydro-5H-1,2,5-triaza-cyclohepta[e]inden-3-one] returned a Ki in assay [1] of 1.1 nM.

For the compound `O=c1c2c([nH]n1-c1ccc(Cl)cc1)C1CCCC1N=C2` (stereo not drawn) [2-(4-Chloro-phenyl)-2,5a,6,7,8,8a-hexahydro-5H-cyclopenta[b]pyrazolo[3,4-d]pyridin-3-one], in assay [2], the Ki was found to be 1.1 nM. For the compound `O=c1c2cnc3c(c2[nH]n1-c1ccc(OC2CC2)cc1)CCCC3` [2-(4-Cyclopropoxy-phenyl)-2,5,6,7,8,9-hexahydro-pyrazolo[4,3-c]quinolin-3-one], the Ki is 2.2 nM in assay [3] and 1.1 nM in assay [1].
